Here are results for five molecules from ChEMBL document CHEMBL1142866, “Synthesis and preliminary evaluation of 18F- or 11C-labeled bicyclic nucleoside analogues as potential probes for imaging varicella-zoster virus thymidine kinase gene expression using positron emission tomography” (J Med Chem, 2007).

One may read the IC50 as the concentration that inhibits the measured activity by half.

Data set [1] can be described thus: Inhibition of recombinant VZV TK assessed as [CH3-H3]dThd phosphorylation. More on the design: species or system Human alphaherpesvirus 3. The gist of the method:
(§1)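 Purified recombinant VZV TK (7.75 ng), HSV-1 TK (226 ng) or cytosolic TK-1 (455 ng). Buffer: 50 mM Tris-HCl pH 8.0, 2.5 mM MgCl2, 10 mM DTT, 2.5 mM ATP, 1.0 mg/mL BSA, 10 mM NaF, 1 µM [CH3-3H]dThd final. Incubated 30 min at 37 °C (linear range) with graded compound concentrations. Product caught on DE-81 disks, washed, scintillation-counted. IC50 is 50% inhibition of dThd phosphorylation.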

A further data set concerns the target T1, Thymidine kinase (Human alphaherpesvirus 1, UniProt Q9QNF7).
T1 sequence (Q9QNF7 whole entry): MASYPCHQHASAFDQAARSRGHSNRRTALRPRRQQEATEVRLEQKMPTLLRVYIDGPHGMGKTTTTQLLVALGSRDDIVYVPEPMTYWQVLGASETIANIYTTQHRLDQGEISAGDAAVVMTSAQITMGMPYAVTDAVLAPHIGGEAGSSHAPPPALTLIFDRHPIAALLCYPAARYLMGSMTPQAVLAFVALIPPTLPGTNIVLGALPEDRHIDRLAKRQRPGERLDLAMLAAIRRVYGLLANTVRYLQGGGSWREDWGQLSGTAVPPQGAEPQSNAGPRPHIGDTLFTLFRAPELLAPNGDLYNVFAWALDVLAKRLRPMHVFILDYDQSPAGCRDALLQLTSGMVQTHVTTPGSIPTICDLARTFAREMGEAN
Nature of the data set: Inhibition of recombinant HSV-1 TK assessed as [CH3-H3]dThd phosphorylation. The gist of the method: as §1

Data set [2] deals with T2, Thymidine kinase, cytosolic (Homo sapiens, UniProt P04183).
T2 sequence (P04183 whole entry): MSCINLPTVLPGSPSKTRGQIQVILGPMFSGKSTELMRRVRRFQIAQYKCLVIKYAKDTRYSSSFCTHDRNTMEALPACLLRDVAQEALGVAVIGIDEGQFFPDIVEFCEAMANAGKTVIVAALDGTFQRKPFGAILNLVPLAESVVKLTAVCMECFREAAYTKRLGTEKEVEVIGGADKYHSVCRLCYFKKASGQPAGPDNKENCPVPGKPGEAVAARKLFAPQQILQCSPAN
Nature of the data set: Inhibition of recombinant cytosolic TK-1 assessed as [CH3-H3]dThd phosphorylation. The gist of the method:
as §1

In data set [3] the test system is OST. Nature of the data set: Cytotoxicity against OST cells expressing HSV1 TK. The class given is cell-based. As to conditions: human; call rule not given here. The gist of the method: (§2)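 OST TK- control cells and OST TK- cells expressing HSV-1 TK or VZV TK were cultured 5 days with graded compound concentrations. Cells were then trypsinized and counted on a Coulter counter. CC50 is the concentration in µM that reduces cell number by 50%.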

Data set [4] concerns OST. Put plainly: Cytotoxicity against OST cells expressing VZV TK. The data set is classed as cell-based. Conditions: human. The gist of the method: as §2

A value given as a limit tells only on which side of the number the result lay.

With `O=c1nc2oc(-c3ccc(F)cc3)cc2cn1[C@H]1C[C@H](O)[C@@H](CO)O1`, the results for the IC50 (in data set [1]; at Thymidine kinase; in data set [2]) were 0.18 µM, above 500 µM and above 500 µM, respectively.
Regarding `O=c1nc2oc(-c3cccc(OCCF)c3)cc2cn1[C@H]1C[C@H](O)[C@@H](CO)O1`, the Activity entry in the data set on OST [3] and in the data set on OST [4] was “Not Active” throughout. Further, the IC50 was 53 µM in data set [1], above 500 µM on Thymidine kinase and above 500 µM in data set [2].
`O=c1nc2oc(-c3cccc(O)c3)cc2cn1[C@H]1C[C@H](O)[C@@H](CO)O1`: the Activity entry in the data set with OST [3] and in the data set on OST [4] was “Not Active” in each case. The IC50 in data set [1] was 2.6 µM; on Thymidine kinase, above 500 µM; in data set [2], above 500 µM.
Regarding `Nc1nc2c(ncn2CCC(CO)CF)c(=O)[nH]1` (stereo not given), the IC50 on Thymidine kinase came to 9 µM.
Same read-out and setting: the same measure for `Nc1nc2c(ncn2CCC(CO)CO)c(=O)[nH]1` [PENCICLOVIR]: 11 µM.
